Data as given in ChEMBL document CHEMBL1132228, “Unique analogues of anandamide: arachidonyl ethers and carbamates and norarachidonyl carbamates and ureas” (J Med Chem, 1999).

Experiments:
Cannabinoid receptor 1 [1] = target: T1, Cannabinoid receptor 1 (Rattus norvegicus, UniProt P20272); assay: The compound was tested for Ki value against rat whole brain P2 membrane preparation in presence of enzyme inhibitor PMSF.
How it was run: (§1)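 Rat whole-brain P2 membranes (100-150 µg protein) incubated 1 h at 30 °C with 1 nM [3H]CP-55,940 and analogue at 1 nM-10 µM, with or without PMSF (50 µM). Buffer: 50 mM Tris-HCl, 1 mM EDTA, 3 mM MgCl2, 5 mg/mL BSA; ethanol ≤0.4%. Nonspecific binding with 1 µM CP-55,940. Stopped with ice-cold buffer, then rapid filtration on PEI-treated filters. Triplicates; 3-6 experiments; mean ± SE.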

Mus musculus [2] = assay: The compound tested in vivo for antinociception as measured by tail flick response(TF) activity at 30 mg/kg; type: functional
How it was run: (§2)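 Mice dosed iv by tail vein in ethanol:emulphor:saline 1:1:18. Tail flick to heat measured at 4 min, with 2-4 s baseline and 10 s cut-off, expressed as %MPE. Same mice then placed in photocell cages; beam breaks counted over 10 min and expressed as % of control. 6 mice/dose. ED50 from probit versus log dose by least-squares regression.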

Mus musculus [3] = assay: The compound tested in vivo for inhibition of spontaneous activity(SA)at 30 mg/kg; type: functional; parameters: scale not given: the % may be the effect or the level left; how it was run: as §2
Mus musculus [4] = assay: The compound tested in vivo for ring immobility (RI); type: functional
How it was run: (§3)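 Separate mice dosed iv by tail vein in ethanol:emulphor:saline 1:1:18. Rectal temperature taken by thermistor probe before and 4 min after injection; the change was recorded. Mice then placed on a 5.5-cm ring 16 cm high; time motionless over 5 min was taken as % of 300 s. Immobility ED50 from probit-log dose regression.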

Mus musculus [5] = assay: The compound tested in vivo for hypothermia as changes in rectal temperature (RT); type: functional; how it was run: as §3
Cannabinoid receptor 1 [6] = target: T1, Cannabinoid receptor 1; assay: The compound was tested for Ki value against rat whole brain P2 membrane preparation in absence of enzyme inhibitor PMSF; how it was run: as §1
Mus musculus [7] = assay: The compound tested in vivo for antinociception as measured by tail flick response(TF); type: functional; how it was run: as §2
Mus musculus [8] = assay: The compound tested in vivo for inhibition of spontaneous activity(SA); type: functional; how it was run: as §2
Mus musculus [9] = assay: The compound tested in vivo for ring immobility (RI)a; type: functional; how it was run: as §3

T1 sequence (P20272 whole entry): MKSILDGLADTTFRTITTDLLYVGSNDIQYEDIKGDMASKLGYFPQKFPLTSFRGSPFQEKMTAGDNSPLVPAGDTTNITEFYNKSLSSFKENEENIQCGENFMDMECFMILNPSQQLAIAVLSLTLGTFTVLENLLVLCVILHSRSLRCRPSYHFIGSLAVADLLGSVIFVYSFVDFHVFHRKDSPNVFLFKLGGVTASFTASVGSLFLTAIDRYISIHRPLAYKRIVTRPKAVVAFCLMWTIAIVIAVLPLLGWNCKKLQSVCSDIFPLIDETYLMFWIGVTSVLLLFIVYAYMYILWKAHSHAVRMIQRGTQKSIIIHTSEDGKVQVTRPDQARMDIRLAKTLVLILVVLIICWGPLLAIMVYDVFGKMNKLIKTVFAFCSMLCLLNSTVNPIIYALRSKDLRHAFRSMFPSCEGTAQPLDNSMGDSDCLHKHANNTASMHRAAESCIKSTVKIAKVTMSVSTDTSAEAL

With `CCCCC/C=C\C/C=C\C/C=C\C/C=C\CCCCOC(=O)NCC` the Ki (Cannabinoid receptor 1 [1]) was 2200 nM.
`CCCCC/C=C\C/C=C\C/C=C\C/C=C\CCCNC(=O)NCC(C)C` showed an Activity (Mus musculus [2]) of 26%, a Ki (Cannabinoid receptor 1 [1]) of 335 nM and an Activity (Mus musculus [3]) of 59%.
For `CCCCC/C=C\C/C=C\C/C=C\C/C=C\CCCCOCCO`, the Ki (Cannabinoid receptor 1 [1]) was 797 nM.
`CCCCC/C=C\C/C=C\C/C=C\C/C=C\CCCCOC` was tested, and the Ki (Cannabinoid receptor 1 [1]) was 4260 nM.
For `CCCCC/C=C\C/C=C\C/C=C\C/C=C\CCCNC(=O)NCCC`, the ED50 (Mus musculus [4]) was 5.4 mg/kg, the ED50 (Mus musculus [5]) was 3.4 mg/kg and the Ki (Cannabinoid receptor 1 [6]) was 170 nM. For the same molecule, the ED50 (Mus musculus [7]) was 8.9 mg/kg, the Ki (Cannabinoid receptor 1 [1]) was 91 nM and the ED50 (Mus musculus [8]) was 7.2 mg/kg.
`C=CCOCCCC/C=C\C/C=C\C/C=C\C/C=C\CCCCC` gave a Ki (Cannabinoid receptor 1 [1]) of 1170 nM.
`CCCCC/C=C\C/C=C\C/C=C\C/C=C\CCCCOCCCC` gave a Ki (Cannabinoid receptor 1 [1]) of 1710 nM.
In the case of `CCCCC/C=C\C/C=C\C/C=C\C/C=C\CCCCOC(C)C`, the Ki (Cannabinoid receptor 1 [1]) is reported as 871 nM.
`CCCCC/C=C\C/C=C\C/C=C\C/C=C\CCCNC(=O)NC(C)C` gave an ED50 (Mus musculus [4]) of 38 mg/kg, an ED50 (Mus musculus [5]) of 1.28 mg/kg and a Ki (Cannabinoid receptor 1 [6]) of 204 nM. For the same molecule, the ED50 (Mus musculus [7]) was 2.4 mg/kg, the Ki (Cannabinoid receptor 1 [1]) was 131 nM and the ED50 (Mus musculus [8]) was 5.8 mg/kg.
With `CCCCC/C=C\C/C=C\C/C=C\C/C=C\CCCNC(=O)NCC` the ED50 (Mus musculus [4]) was 19.9 mg/kg, the ED50 (Mus musculus [5]) was 16.2 mg/kg and the ED50 (Mus musculus [7]) was 3.3 mg/kg. It also gave a Ki (Cannabinoid receptor 1 [1]) of 156 nM and an ED50 (Mus musculus [8]) of 2.8 mg/kg.
`CCCCC/C=C\C/C=C\C/C=C\C/C=C\CCCCOCCF` gave a Ki (Cannabinoid receptor 1 [1]) of 885 nM.
Work on `CCCCC/C=C\C/C=C\C/C=C\C/C=C\CCCNC(=O)OC(C)C` yielded an Activity (Mus musculus [2]) of 3%, a Ki (Cannabinoid receptor 1 [1]) of 1230 nM and an Activity (Mus musculus [3]) of 35%.
`CCCCC/C=C\C/C=C\C/C=C\C/C=C\CCCCOCC(C)C` showed a Ki (Cannabinoid receptor 1 [1]) of 2480 nM.
`CCCCC/C=C\C/C=C\C/C=C\C/C=C\CCCCOC(C)CC` (stereo not given) showed a Ki (Cannabinoid receptor 1 [1]) of 1310 nM.
With `CCCCC/C=C\C/C=C\C/C=C\C/C=C\CCCCOC(=O)NCCC` the Ki (Cannabinoid receptor 1 [1]) was 471 nM.
In the case of `CCCCC/C=C\C/C=C\C/C=C\C/C=C\CCCCOC(=O)NC(C)C`, the Ki (Cannabinoid receptor 1 [1]) is reported as 995 nM.
`C#CCOCCCC/C=C\C/C=C\C/C=C\C/C=C\CCCCC` showed a Ki (Cannabinoid receptor 1 [1]) of 1580 nM.
For `CCCCC/C=C\C/C=C\C/C=C\C/C=C\CCCNC(=O)NCCO`, the ED50 (Mus musculus [4]) was 3.9 mg/kg, the ED50 (Mus musculus [5]) was 2.6 mg/kg and the ED50 (Mus musculus [7]) was 4 mg/kg. For the same molecule, the Ki (Cannabinoid receptor 1 [1]) was 347 nM and the ED50 (Mus musculus [8]) was 3.1 mg/kg.
With `CCCCC/C=C\C/C=C\C/C=C\C/C=C\CCCCOCC` the Ki (Cannabinoid receptor 1 [1]) was 2200 nM.
Work on `CCCCC/C=C\C/C=C\C/C=C\C/C=C\CCCNC(=O)OCCF` yielded an Activity (Mus musculus [2]) of 20%, a Ki (Cannabinoid receptor 1 [1]) of 331 nM and an Activity (Mus musculus [3]) of 18%.
In the case of `CCCCC/C=C\C/C=C\C/C=C\C/C=C\CCCNC(=O)OCC`, the Activity (Mus musculus [2]) is reported as 5%, the Ki (Cannabinoid receptor 1 [1]) is reported as 218 nM and the Activity (Mus musculus [3]) is reported as 36%.
`CCCCC/C=C\C/C=C\C/C=C\C/C=C\CCCNC(=O)NCCOC` gave an ED50 (Mus musculus [4]) of 3 mg/kg, an Activity (Mus musculus [2]) of 32% and a Ki (Cannabinoid receptor 1 [1]) of 746 nM. The Activity (Mus musculus [3]) was 69%.
For `CCCCC/C=C\C/C=C\C/C=C\C/C=C\CCCNC(=O)NC`, the ED50 (Mus musculus [4]) was 4.51 mg/kg, the ED50 (Mus musculus [5]) was 2.2 mg/kg and the ED50 (Mus musculus [7]) was 12.3 mg/kg. The Ki (Cannabinoid receptor 1 [1]) was 436 nM and the ED50 (Mus musculus [8]) was 9.9 mg/kg.
`CCCCC/C=C\C/C=C\C/C=C\C/C=C\CCCCOCCC` gave a Ki (Cannabinoid receptor 1 [1]) of 1080 nM.
In the case of `CCCCC/C=C\C/C=C\C/C=C\C/C=C\CCCCOCC1CC1`, the Ki (Cannabinoid receptor 1 [1]) is reported as 578 nM.
In the case of `CCCCC/C=C\C/C=C\C/C=C\C/C=C\CCCNC(=O)NCCF`, the ED50 (Mus musculus [5]) is reported as 0.85 mg/kg, the Ki (Cannabinoid receptor 1 [6]) is reported as 52 nM and the ED50 (Mus musculus [7]) is reported as 6.4 mg/kg. It also gave an ED50 (Mus musculus [9]) of 4.48 mg/kg, a Ki (Cannabinoid receptor 1 [1]) of 55 nM and an ED50 (Mus musculus [8]) of 3.5 mg/kg.
Work on `CCCCC/C=C\C/C=C\C/C=C\C/C=C\CCCC(=O)NCCO` [ANANDAMIDE] yielded an ED50 (Mus musculus [7]) of 6.2 mg/kg.
